Reference: ChEMBL document CHEMBL1137646, “Intracellular metabolism and persistence of the anti-human immunodeficiency virus activity of 2',3'-didehydro-3'-deoxy-4'-ethynylthymidine, a novel thymidine analog” (Antimicrob Agents Chemother, 2007)
Active and inactive are the calls of the source. The rule behind the calls is not given here.

Tests used:
[1] = test system: Human immunodeficiency virus 1; test: Antiviral activity against 0.1 MOI HIV1 3B infected in human TZM-b1 cells assessed as inhibition of viral replication after 24 hrs by luciferase assay; format: functional, organism-based
Method in brief: (§1)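 TZM-bl cells in phenol red-free RPMI 1640 were infected with HIV-1 IIIB (MOI 0.1) at the time of adding drug at various concentrations, and drug and virus stayed together for 24 h. Lysate luciferase was measured with uninfected background subtracted, in quintuple wells. Inhibition was the mean signal relative to drug-free infected cells.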

[2] = Half life in plasma of HIV1-infected patient; format: ADME, cell-free; settings: human
[3] = test system: Human immunodeficiency virus 1; test: Antiviral activity against 0.1 MOI HIV1 3B in 24 hrs pretreated human TZM-b1 cells infected 0 hr post drug removal assessed as inhibition of viral replication at 0.18 uM measured 24 hrs postinfection by luciferase assay; format: functional; settings: Human immunodeficiency virus 1, 3B
Method in brief: (§2)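 TZM-bl cells (kept in DMEM) were plated at 0.5 x 10^4 per well in phenol red-free RPMI 1640 and left to adhere 15-18 h at 37°C. They were then exposed to drug for 24 h with quintuple wells per concentration. Medium was changed to remove drug, and cells were infected with HIV-1 IIIB at MOI 0.1 at 0, 24 or 48 h after removal. Luciferase was read 24 h post-infection after subtracting the uninfected background. Inhibition is expressed relative to drug-free control wells.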

[4] = test system: Human immunodeficiency virus 1; test: Antiviral activity against 0.1 MOI HIV1 3B in 24 hrs pretreated human TZM-b1 cells infected 24 hrs post drug removal assessed as inhibition of viral replication at 0.04 to 0.18 uM measured 24 hrs postinfection by luciferase assay; format: functional, organism-based; method in brief: as §2
[5] = test system: Human immunodeficiency virus 1; test: Antiviral activity against 0.1 MOI HIV1 3B in 24 hrs pretreated human TZM-b1 cells infected 48 hrs post drug removal assessed as inhibition of viral replication at 0.04 to 0.18 uM measured 24 hrs postinfection by luciferase assay; format: functional, organism-based; method in brief: as §2
[6] = Half life in plasma of HIV1-infected patient administered as single dose; format: ADME, cell-free; settings: human
[7] = test system: Human immunodeficiency virus 1; test: Antiviral activity against 0.1 MOI HIV1 3B infected in human TZM-b1 cells assessed as inhibition of viral replication at 0.18 uM after 24 hrs by luciferase assay; format: functional; settings: Human immunodeficiency virus 1, 3B, TZM-b1, 24 h
Method in brief: (§3)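 TZM-bl cells were plated at 0.5 x 10^4 per well in phenol red-free RPMI 1640 and allowed to adhere 15-18 h at 37°C. After a medium change, drug was added with quintuple wells per concentration, and cells were infected at the same time with HIV-1 IIIB at MOI 0.1. After 24 h, cells were lysed and luciferase was read minus the uninfected background. Values are percentage of mean luminescence in drug-free wells.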

[8] = test system: Human immunodeficiency virus 1; test: Antiviral activity against 0.1 MOI HIV1 3B infected in human TZM-b1 cells assessed as inhibition of viral replication at 0.11 uM after 24 hrs by luciferase assay; format: functional; settings: Human immunodeficiency virus 1, 3B, TZM-b1, 24 h; method in brief: as §3
[9] = test system: Human immunodeficiency virus 1; test: Antiviral activity against 0.1 MOI HIV1 3B infected in human TZM-b1 cells assessed as inhibition of viral replication at 0.14 uM after 24 hrs by luciferase assay; format: functional; settings: Human immunodeficiency virus 1, 3B, TZM-b1, 24 h; method in brief: as §3
[10] = test system: CCRF-CEM; test: Drug metabolism in human CEM cells assessed as radioactive stavudine monophosphate accumulation at 2 uM after 12 hrs assessed per 10^6 cells; format: ADME, cell-based
Method in brief: (§4)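 CEM cells (2 x 10^7/ml) in RPMI 1640 with 10% dialyzed FBS were incubated at 37°C with 2 µM [3H]analog (75 mCi/mmol) and harvested at 2, 4, 8, 12, 16 and 24 h. Cells were washed in ice-cold PBS with 20 µM dipyridamole and extracted with 15% TCA. Neutralized extracts were separated on a Partisil SAX column with an H2O to 300 mM potassium phosphate gradient and radiometric detection, reported as pmol/10^6 cells, mean ± SD of three experiments.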

[11] = test system: CCRF-CEM; test: Drug metabolism in human CEM cells assessed as radioactive stavudine diphosphate accumulation at 2 uM after 12 hrs assessed per 10^6 cells; format: ADME, cell-based; method in brief: as §4
[12] = test system: CCRF-CEM; test: Drug metabolism in human CEM cells assessed as radioactive stavudine triphosphate accumulation at 2 uM after 12 hrs assessed per 10^6 cells; format: ADME, cell-based; method in brief: as §4
[13] = test system: CCRF-CEM; test: Drug metabolism in human CEM cells assessed as radioactive zidovudine monophosphate accumulation at 2 uM assessed per 10^6 cells; format: ADME, cell-based; settings: TDE = time-dependent effect; method in brief: as §4
[14] = test system: CCRF-CEM; test: Drug metabolism in human CEM cells assessed as radioactive zidovudine diphosphate accumulation at 2 uM assessed per 10^6 cells; format: ADME, cell-based; settings: TDE = time-dependent effect; method in brief: as §4
[15] = test system: CCRF-CEM; test: Drug metabolism in human CEM cells assessed as radioactive zidovudine triphosphate accumulation at 2 uM assessed per 10^6 cells; format: ADME, cell-based; settings: TDE = time-dependent effect; method in brief: as §4
[16] = test system: CCRF-CEM; test: Drug metabolism in human CEM cells assessed as radioactive 2', 3'-didehydro-3'-deoxy-4'-ethynylthymidine monophosphate accumulation at 2 uM assessed per 10^6 cells; format: ADME, cell-based; settings: TDE = time-dependent effect; method in brief: as §4
[17] = test system: CCRF-CEM; test: Drug metabolism in human CEM cells assessed as radioactive 2', 3'-didehydro-3'-deoxy-4'-ethynylthymidine diphosphate accumulation at 2 uM assessed per 10^6 cells; format: ADME, cell-based; settings: TDE = time-dependent effect; method in brief: as §4
[18] = test system: CCRF-CEM; test: Drug metabolism in human CEM cells assessed as radioactive 2', 3'-didehydro-3'-deoxy-4'-ethynylthymidine triphosphate accumulation at 2 uM assessed per 10^6 cells; format: ADME, cell-based; settings: TDE = time-dependent effect; method in brief: as §4
[19] = test system: CCRF-CEM; test: Drug metabolism in human CEM cells assessed as radioactive stavudine monophosphate accumulation at 2 uM assessed per 10^6 cells; format: ADME, cell-based; settings: TDE = time-dependent effect; method in brief: as §4
[20] = test system: CCRF-CEM; test: Drug metabolism in human CEM cells assessed as radioactive stavudine diphosphate accumulation at 2 uM assessed per 10^6 cells; format: ADME, cell-based; settings: TDE = time-dependent effect; method in brief: as §4
[21] = test system: CCRF-CEM; test: Drug metabolism in human CEM cells assessed as radioactive stavudine triphosphate accumulation at 2 uM assessed per 10^6 cells; format: ADME, cell-based; settings: TDE = time-dependent effect; method in brief: as §4
[22] = test system: CCRF-CEM; test: Stability in human CEM cells assessed as intracellular radioactive phosphorylated metabolite accumulation at 2 uM incubated for 24 hrs measured after 8 hrs of compound removal assessed per 10^6 cells; format: ADME, cell-based
Method in brief: (§5)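 CEM cells were loaded with 2 µM [3H]analog (75 mCi/mmol) for 24 h, washed, and resuspended in drug-free medium. Intracellular metabolites were then measured by SAX-HPLC with radiometric detection at 0, 2, 4, 8, 12 and 24 h after removal. Values are pmol/10^6 cells, mean ± SD of three experiments.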

[23] = test system: CCRF-CEM; test: Stability in human CEM cells assessed as intracellular radioactive triphosphate metabolite accumulation at 2 uM incubated for 24 hrs measured after 24 hrs of compound removal assessed per 10^6 cells; format: ADME, cell-based; method in brief: as §5
[24] = test system: Human immunodeficiency virus 1; test: Antiviral activity against 0.1 MOI HIV1 3B in 24 hrs pretreated human TZM-b1 cells infected 24 hrs post drug removal assessed as inhibition of viral replication at 1 to 6 uM measured 24 hrs postinfection by luciferase assay; format: functional, organism-based
Method in brief: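 TZM-bl cells were plated in phenol red-free RPMI 1640, allowed to adhere 15–18 h at 37°C, then exposed to a range of drug concentrations for 24 h. Medium was changed to remove extracellular drug, and cells were infected with HIV-1 IIIB (MOI 0.1) at 0, 24 or 48 h after removal. Luciferase was read 24 h post-infection with uninfected-cell background subtracted, in quintuple wells, and expressed relative to no-drug wells.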

[25] = test system: Human immunodeficiency virus 1; test: Antiviral activity against 0.1 MOI HIV1 3B infected in human TZM-b1 cells assessed as inhibition of viral replication at 6 uM after 24 hrs by luciferase assay; format: functional; settings: Human immunodeficiency virus 1, 3B, TZM-b1, 24 h; method in brief: as §1
[26] = test system: Human immunodeficiency virus 1; test: Antiviral activity against 0.1 MOI HIV1 3B infected in human TZM-b1 cells assessed as inhibition of viral replication at 2 uM after 24 hrs by luciferase assay; format: functional; settings: Human immunodeficiency virus 1, 3B, TZM-b1, 24 h; method in brief: as §1
[27] = test system: Human immunodeficiency virus 1; test: Antiviral activity against 0.1 MOI HIV1 3B in 24 hrs pretreated human TZM-b1 cells infected 24 hrs post drug removal assessed as inhibition of viral replication at 1 to 6 uM measured 24 hrs postinfection by luciferase assay

Q: For Cc1ccnc2c1NC(=O)c1cccnc1N2C1CC1 [NEVIRAPINE], which inhibition [1] is on record?
A: Its inhibition is “Dose-dependent effect”.

Q: What about the half-life [2] of the same compound?
A: Its half-life is 30 h.

Q: What about the inhibition at 0.18 µM [3] of the same compound?
A: The inhibition at 0.18 µM was under 50%.

Q: And the inhibition [4]?
A: Its inhibition is “inactive”.

Q: And the inhibition [5]?
A: The inhibition was “inactive”.

Q: And the half-life [6]?
A: The half-life was 30 h.

Q: And the inhibition at 0.18 µM [7]?
A: Its inhibition at 0.18 µM is 50%.

Q: What about the inhibition at 0.11 µM [8] of the same compound?
A: The inhibition at 0.11 µM was 50%.

Q: And the inhibition at 0.14 µM [9]?
A: The inhibition at 0.14 µM was 50%.

Q: For Cc1cn([C@H]2C=C[C@@H](CO)O2)c(=O)[nH]c1=O [STAVUDINE], which Activity [10] is on record?
A: Its Activity is 1.2 pmol.

Q: What about the Activity [11] of the same compound?
A: The Activity was 1.2 pmol.

Q: And the Activity [12]?
A: Its Activity is 1.2 pmol.

Q: And the Activity [13]?
A: Its Activity is “tde”.

Q: And the Activity [14]?
A: Its Activity is “tde”.

Q: What about the Activity [15] of the same compound?
A: Its Activity is “tde”.

Q: And the Activity [16]?
A: The Activity was “tde”.

Q: And the Activity [17]?
A: The Activity was “tde”.

Q: What about the Activity [18] of the same compound?
A: Its Activity is “tde”.

Q: And the Activity [19]?
A: Its Activity is “tde”.

Q: And the Activity [20]?
A: The Activity was “tde”.

Q: And the Activity [21]?
A: The Activity was “tde”.

Q: What about the Stability [22] of the same compound?
A: Its Stability is 0.2 pmol.

Q: And the Stability [23]?
A: Its Stability is “Unstable”.

Q: What about the inhibition [1] of the same compound?
A: Its inhibition is “Dose-dependent effect”.

Q: What about the inhibition [24] of the same compound?
A: Its inhibition is “inactive”.

Q: What about the inhibition at 6 µM [25] of the same compound?
A: The inhibition at 6 µM was 50%.

Q: What about the inhibition at 2 µM [26] of the same compound?
A: Its inhibition at 2 µM is 50%.

Q: And the inhibition [27]?
A: The inhibition was “inactive”.
